{
  "source": "ChEMBL document CHEMBL3244334",
  "about": "“Synthesis of pyridinium analogues of acetylcholine and their interactions with intestinal muscarinic receptors” (J Med Chem, 1979)",
  "key": {"[1]": {"test": "(§1) Competitive antagonist activity at muscarinic acetylcholine receptor in guinea pig ileum assessed as inhibition of acetyl-beta-methylcholine-induced longitudinal muscle contraction administered 10 mins prior to acetyl-beta-methylcholine induction measured every 20 mins in presence of 10 uM competitive nicotinic antagonist hexamethonium chloride", "assay_type": "tissue-based", "details": "Cavia porcellus, read-out: pA2 (converted)", "how_it_was_run": "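Ileal muscle was pretreated for 10 min with a single antagonist dose, then a cumulative acetyl-β-methylcholine concentration-response curve was run, with 10 μM hexamethonium chloride in the bath. Lachesine was the reference antagonist, run the same way. Rightward shift of the log concentration-response curves and any change in shape or maximum were assessed. Values are means ± SD.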"}, "[2]": {"test": "as §1, with “1-(2-acetoxyethyl)pyridinium iodide-induced” for “acetyl-beta-methylcholine-induced”, “1-(2-acetoxyethyl)pyridinium iodide” for “acetyl-beta-methylcholine”", "assay_type": "tissue-based", "details": "Cavia porcellus, read-out: pA2 (converted)", "how_it_was_run": "(§2)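 Ileal muscle in 10 μM hexamethonium chloride. Tissue conditioned with a single antagonist dose for 10 min before cumulative dose-response curves to the pyridinium agonist. Points are means of equipotent agonist concentrations giving standard responses, from 6–8 experiments.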"}, "Cavia porcellus [3]": {"test_system": "Cavia porcellus", "test": "Non-competitive antagonist activity at muscarinic acetylcholine receptor in guinea pig ileum assessed as inhibition of 1-(2-acetoxyethyl)pyridinium iodide-induced longitudinal muscle contraction at 0.1 uM administered 10 mins prior to 1-(2-acetoxyethyl)pyridinium iodide induction measured every 20 mins in presence of 10 uM competitive nicotinic antagonist hexamethonium chloride", "assay_type": "tissue-based", "how_it_was_run": "as §2"}, "Cavia porcellus [4]": {"species_on_record": "Cavia porcellus", "test": "Agonist activity at muscarinic acetylcholine receptor in guinea pig ileum assessed as longitudinal muscle contraction at 10^-6 M in presence of 10 uM competitive nicotinic antagonist hexamethonium chloride relative to control", "assay_type": "tissue-based"}, "Cavia porcellus [5]": {"species_on_record": "Cavia porcellus", "test": "Agonist activity at muscarinic acetylcholine receptor in guinea pig ileum assessed as longitudinal muscle contraction at 10^-4 in presence of 10 uM competitive nicotinic antagonist hexamethonium chloride relative to control", "assay_type": "tissue-based"}, "Cavia porcellus [6]": {"species_on_record": "Cavia porcellus", "test": "Agonist activity at muscarinic acetylcholine receptor in guinea pig ileum assessed as longitudinal muscle contraction measured every 20 mins in presence of 10 uM competitive nicotinic antagonist hexamethonium chloride", "assay_type": "tissue-based", "how_it_was_run": "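Isolated ileal muscle in a bath with 10 μM hexamethonium chloride to block ganglionic stimulation. Cumulative concentration-response curves to the test agonist and to acetyl-β-methylcholine (reference agonist) were built alternately on one preparation every 20 min. pD₂ was derived from the curves, n = 15 per drug, means ± SD.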"}, "Cavia porcellus [7]": {"species_on_record": "Cavia porcellus", "test": "Agonist activity at muscarinic acetylcholine receptor in guinea pig ileum assessed as longitudinal muscle contraction measured every 20 mins in absence of 10 uM competitive nicotinic antagonist hexamethonium chloride", "assay_type": "tissue-based", "how_it_was_run": "(§3)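 Isolated ileal muscle, cumulative agonist dose-response curves built every 20 min, read as contraction. pD2 derived; n = 15. Hexamethonium either left out of the bath or raised from 10 to 100 μM.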"}, "Cavia porcellus [8]": {"species_on_record": "Cavia porcellus", "test": "Agonist activity at muscarinic acetylcholine receptor in guinea pig ileum assessed as longitudinal muscle contraction measured every 20 mins in presence of 100 uM competitive nicotinic antagonist hexamethonium chloride", "assay_type": "tissue-based", "how_it_was_run": "as §3"}, "Cavia porcellus [9]": {"species_on_record": "Cavia porcellus", "test": "Agonist activity at muscarinic acetylcholine receptor in guinea pig ileum assessed as longitudinal muscle contraction measured every 20 mins in presence of 0.05 uM physostigmine", "assay_type": "tissue-based"}, "[10]": {"molecular_target": "Acetylcholinesterase (Electrophorus electricus) (UniProt O42275)", "sequence (O42275 24-633 limits assumed)": "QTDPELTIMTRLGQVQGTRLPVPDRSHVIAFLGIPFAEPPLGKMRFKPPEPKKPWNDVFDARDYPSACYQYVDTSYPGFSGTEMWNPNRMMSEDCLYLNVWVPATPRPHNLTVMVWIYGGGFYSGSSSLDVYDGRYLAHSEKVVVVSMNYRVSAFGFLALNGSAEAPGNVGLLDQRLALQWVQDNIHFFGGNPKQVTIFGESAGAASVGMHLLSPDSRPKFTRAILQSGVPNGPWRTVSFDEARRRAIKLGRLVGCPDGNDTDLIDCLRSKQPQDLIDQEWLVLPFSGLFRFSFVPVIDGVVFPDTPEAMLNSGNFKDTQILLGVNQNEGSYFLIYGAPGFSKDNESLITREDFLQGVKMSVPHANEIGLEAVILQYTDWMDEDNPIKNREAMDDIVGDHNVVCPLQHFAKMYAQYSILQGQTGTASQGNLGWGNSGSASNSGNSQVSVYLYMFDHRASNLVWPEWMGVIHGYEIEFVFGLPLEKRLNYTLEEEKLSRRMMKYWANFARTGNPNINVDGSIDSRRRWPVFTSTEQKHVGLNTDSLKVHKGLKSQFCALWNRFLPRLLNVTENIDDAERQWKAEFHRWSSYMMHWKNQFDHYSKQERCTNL", "details": "10^-6 M"}, "[11]": {"molecular_target": "Acetylcholinesterase (Electrophorus electricus) (UniProt O42275)", "test": "Inhibition of electric eel acetylcholinesterase using acetylcholine as substrate at 10^-5 M relative to control", "how_it_was_run": "(§4)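 Electric eel AChE; substrate 1 mM ACh. Inhibition taken as the lowered rate of ACh decomposition, measured by pH-stat titration. Six experiments per value, reported as means ± SD.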"}, "[12]": {"molecular_target": "Acetylcholinesterase (Electrophorus electricus) (UniProt O42275)", "test": "Inhibition of electric eel acetylcholinesterase using acetylcholine as substrate at 3 x 10^-4 M relative to control", "how_it_was_run": "as §4"}, "Cavia porcellus [13]": {"species_on_record": "Cavia porcellus", "test": "Agonist activity at muscarinic acetylcholine receptor in guinea pig ileum assessed as longitudinal muscle contraction at 10^-5 M in presence of 10 uM competitive nicotinic antagonist hexamethonium chloride relative to control", "assay_type": "tissue-based"}, "Cavia porcellus [14]": {"species_on_record": "Cavia porcellus", "test": "Agonist activity at muscarinic acetylcholine receptor in guinea pig ileum assessed as longitudinal muscle contraction at 3 x 10^-4 M in presence of 10 uM competitive nicotinic antagonist hexamethonium chloride relative to control", "assay_type": "tissue-based"}, "[15]": {"test": "Toxicity in NMRI mouse", "assay_type": "organism-based", "details": "in vivo"}, "[16]": {"molecular_target": "Acetylcholinesterase (Electrophorus electricus) (UniProt O42275)", "test": "Inhibition of electric eel acetylcholinesterase using acetylcholine as substrate at 3 x 10^-5 M relative to control", "how_it_was_run": "as §4"}, "[17]": {"molecular_target": "Acetylcholinesterase (Electrophorus electricus) (UniProt O42275)", "test": "Inhibition of electric eel acetylcholinesterase using acetylcholine as substrate at 10^-3 M relative to control", "how_it_was_run": "as §4"}, "Cavia porcellus [18]": {"species_on_record": "Cavia porcellus", "test": "Agonist activity at muscarinic acetylcholine receptor in guinea pig ileum assessed as longitudinal muscle contraction at 3 x 10^-5 M in presence of 10 uM competitive nicotinic antagonist hexamethonium chloride relative to control", "assay_type": "tissue-based"}, "Cavia porcellus [19]": {"species_on_record": "Cavia porcellus", "test": "Agonist activity at muscarinic acetylcholine receptor in guinea pig ileum assessed as longitudinal muscle contraction at 10^-3 M in presence of 10 uM competitive nicotinic antagonist hexamethonium chloride relative to control", "assay_type": "tissue-based"}},
  "note": "Calls of active or inactive are those of the source. The calls are words filed in the database; no cut-off is given here.",
  "data": [
    {"smiles": "CC[N+](C)(C)CCOC(=O)C(O)(c1ccccc1)c1ccccc1", "note": "[LACHESINE CHLORIDE]", "values": [
      {"measurement": "Kb", "setting": "[1]", "result": 0.0024, "unit": "µM"},
      {"measurement": "Kb", "setting": "[2]", "result": 0.00219, "unit": "µM"},
      {"measurement": "inhibition", "setting": "Cavia porcellus [3]", "result": "Active"}
    ]},
    {"smiles": "CC(=O)OCC[n+]1ccccc1", "values": [
      {"measurement": "%max", "setting": "Cavia porcellus [4]", "result": 0, "unit": "%"},
      {"measurement": "%max", "setting": "Cavia porcellus [5]", "result": 89, "unit": "%"},
      {"measurement": "pD2", "setting": "Cavia porcellus [6]", "result": 4.62},
      {"measurement": "Activity", "setting": "Cavia porcellus [7]", "result": "Active"},
      {"measurement": "Activity", "setting": "Cavia porcellus [8]", "result": "Active"},
      {"measurement": "Activity", "setting": "Cavia porcellus [9]", "result": "Active"},
      {"measurement": "inhibition", "setting": "[10]", "result": 23.9, "unit": "%"}
    ]},
    {"smiles": "CC(=O)OCC[n+]1ccc(C(C)(C)C)cc1.[Br-]", "values": [
      {"measurement": "inhibition", "setting": "[11]", "result": 32.3, "unit": "%"},
      {"measurement": "inhibition", "setting": "[12]", "result": 66.2, "unit": "%"},
      {"measurement": "%max", "setting": "Cavia porcellus [13]", "result": 0, "unit": "%"},
      {"measurement": "%max", "setting": "Cavia porcellus [14]", "result": 0, "unit": "%"},
      {"measurement": "LD50", "setting": "[15]", "result": 2000, "unit": "µmol/kg"},
      {"measurement": "Kb", "setting": "[1]", "result": 37.2, "unit": "µM"},
      {"measurement": "Kb", "setting": "[2]", "result": 30.2, "unit": "µM"}
    ]},
    {"smiles": "CC(=O)OCC[n+]1ccc(C)cc1.[Br-]", "values": [
      {"measurement": "inhibition", "setting": "[16]", "result": 42.5, "unit": "%"},
      {"measurement": "inhibition", "setting": "[17]", "result": 77.4, "unit": "%"},
      {"measurement": "%max", "setting": "Cavia porcellus [18]", "result": 0, "unit": "%"},
      {"measurement": "%max", "setting": "Cavia porcellus [19]", "result": 0, "unit": "%"},
      {"measurement": "LD50", "setting": "[15]", "result": 2000, "unit": "µmol/kg"},
      {"measurement": "Kb", "setting": "[1]", "result": 372, "unit": "µM"}
    ]},
    {"smiles": "CC(=O)OC(C)C[N+](C)(C)C", "note": "(configuration not stated)", "values": [
      {"measurement": "pD2", "setting": "Cavia porcellus [6]", "result": 7.02},
      {"measurement": "Activity", "setting": "Cavia porcellus [7]", "result": "Active"},
      {"measurement": "Activity", "setting": "Cavia porcellus [8]", "result": "Active"},
      {"measurement": "Activity", "setting": "Cavia porcellus [9]", "result": "Active"}
    ]}
  ]
}
